# Experimental data published in article PMC3160560 (Investigational New Drugs, 2010).
# Where two headings read alike, the source gives them in different places.
# How the values were obtained:
# [1] = pharmacokinetics in phase I cancer patients; assay type: in vivo, human
# Method in brief: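 In the phase I trial, the test compound was given IV on days 1, 8 and 15 every 28 days. Doses were 45–400 mg/m2 by 6-h infusion or 250–330 mg/m2 by 3-h infusion. Blood was sampled on days 1–4, 8, 15–18 and 22 of cycle 1. Clearance (L/hour/m2) came from non-compartmental analysis. Genotypes came from TaqMan assays on blood DNA and were compared by t-test/ANOVA.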
# [2] = toxicity in first treatment cycle; assay type: in vivo, human; details: for Neutropenia grade 3–4: No (No. patients) / Neutropenia grade 3–4: Yes (No. patients): cycle 1, RP2D
# Method in brief: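 Adverse events in cycle 1 were graded by NCI-CTC v3.0. Phase II patients received 330 mg/m2 on days 1, 8 and 15 (6-h) or 500 mg/m2 on days 1 and 15 (24-h) every 28 days. Genotypes were compared by two-sided chi-square.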
# [3] = system: histone H3 phosphorylation; assay: histone H3 phosphorylation in skin biopsies by immunohistochemistry; assay type: in vivo, human
# Method in brief: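 Skin biopsies were taken at baseline and 10 min before the end of the first infusion of cycle 1. Phospho-histone H3 was stained by immunohistochemistry, giving the % change in positive cells. AURKB genotypes were compared by t-test/ANOVA.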
# aurora-A (AURKA) = details: read-out: IC50 aurora-A; cited from earlier work
# aurora-B (AURKB) = details: read-out: IC50 aurora-B; cited from earlier work
# aurora-C (AURKC) = details: read-out: IC50 aurora-C; cited from earlier work
# ret proto-oncogene (RET) = details: read-out: IC50 RET; panel of 32 kinases; cited from earlier work
# [4] = molecular target: vascular endothelial growth factor receptor 3 (FLT4, VEGFR3); details: read-out: IC50 FLT4 (VEGFR3); panel of 32 kinases; cited from earlier work
# [5] = molecular target: fms-related tyrosine kinase 3 (FLT3); details: read-out: IC50 FLT3; panel of 32 kinases; cited from earlier work
# [6] = system: ATP-binding cassette B1 (ABCB1/MDR1); details: in vitro; ref unpublished data (b4), 26; cited from earlier work
# [7] = system: ATP-binding cassette G2 (ABCG2/BCRP); details: in vitro; ref unpublished data (b4), 26; cited from earlier work
# [8] = cited from earlier work
# [9] = AURKA 91A > T AT, total 6 patients
# [10] = AURKA 169G > A GA, total 11 patients
# [11] = AURKA 169G > A GG, total 18 patients
# [12] = AURKB 893G > A GA, total 8 patients
# [13] = FLT3 738C > T CC, total 5 patients
# [14] = FLT3 738C > T TT, total 10 patients
# [15] = FLT4 1480A > G AG, total 7 patients
# [16] = KDR 54G > A AA, total 5 patients
# [17] = KDR 54G > A GA, total 16 patients
# [18] = KDR 54G > A GG, total 9 patients
# [19] = KDR 1192G > A GA, total 3 patients
# [20] = KDR −92G > A AG, total 7 patients
# [21] = KDR −92G > A GG, total 20 patients
# [22] = KDR −604T > C TT, total 6 patients
# [23] = RET 135G > A AA, total 3 patients (3 missing)
# [24] = RET 135G > A GA, total 8 patients (3 missing)
# [25] = RET 37412G > A GA, total 5 patients
smiles,measurement,setting,value
CO[C@@H](C(=O)N1Cc2n[nH]c(NC(=O)c3ccc(N4CCN(C)CC4)cc3)c2C1)c1ccccc1 [Danusertib],Clearance d1c1 Mean,"[1]; ABCB1 1236C > T CC, 16 patients",17.8 L/hour/m^2
same,Clearance d1c1 Mean,"[1]; ABCB1 1236C > T CT, 21 patients",18.3 L/hour/m^2
same,Clearance d1c1 Mean,"[1]; ABCB1 1236C > T TT, 10 patients",18.6 L/hour/m^2
same,Clearance d1c1 Mean,"[1]; ABCB1 2677G > A/T GG, 17 patients",18.2 L/hour/m^2
same,Clearance d1c1 Mean,"[1]; ABCB1 2677G > A/T GT, 20 patients",18.5 L/hour/m^2
same,Clearance d1c1 Mean,"[1]; ABCB1 2677G > A/T TT, 10 patients",17.7 L/hour/m^2
same,Clearance d1c1 Mean,"[1]; ABCB1 3435C > T CC, 13 patients",19.5 L/hour/m^2
same,Clearance d1c1 Mean,"[1]; ABCB1 3435C > T CT, 21 patients",17.7 L/hour/m^2
same,Clearance d1c1 Mean,"[1]; ABCB1 3435C > T TT, 13 patients",17.8 L/hour/m^2
same,Clearance d1c1 Mean,"[1]; ABCG2 346G > A GA, 2 patients",18.6 L/hour/m^2
same,Clearance d1c1 Mean,"[1]; ABCG2 346G > A GG, 45 patients",18.2 L/hour/m^2
same,Clearance d1c1 Mean,"[1]; ABCG2 421C > A CA, 11 patients",18.8 L/hour/m^2
same,Clearance d1c1 Mean,"[1]; ABCG2 421C > A CC, 36 patients",18.1 L/hour/m^2
same,Clearance d1c1 Mean,"[1]; ABCG2 15994G > A AA, 3 patients",16.5 L/hour/m^2
same,Clearance d1c1 Mean,"[1]; ABCG2 15994G > A GA, 21 patients",18.2 L/hour/m^2
same,Clearance d1c1 Mean,"[1]; ABCG2 15994G > A GG, 23 patients",18.5 L/hour/m^2
same,Clearance d1c1 Mean,"[1]; FMO3 15167G > A AA, 12 patients",16.9 L/hour/m^2
same,Clearance d1c1 Mean,"[1]; FMO3 15167G > A GA, 20 patients",18.1 L/hour/m^2
same,Clearance d1c1 Mean,"[1]; FMO3 15167G > A GG, 15 patients",19.5 L/hour/m^2
same,Clearance d1c1 Mean,"[1]; FMO3 18281G > A AA, 1 patient",34.0 L/hour/m^2
same,Clearance d1c1 Mean,"[1]; FMO3 18281G > A GA, 11 patients",17.2 L/hour/m^2
same,Clearance d1c1 Mean,"[1]; FMO3 18281G > A GG, 35 patients",18.1 L/hour/m^2
same,Clearance d1c1 Mean,"[1]; FMO3 21443A > G AA, 27 patients",19.2 L/hour/m^2
same,Clearance d1c1 Mean,"[1]; FMO3 21443A > G AG, 18 patients",16.9 L/hour/m^2
same,Clearance d1c1 Mean,"[1]; FMO3 21443A > G GG, 2 patients",16.4 L/hour/m^2
same,"Clearance day 1 cycle 1, Median ± SD","[1]; phase I patients, n = 47",17.8 ± 5.8 L/hour/m^2
same,Any toxicity grade 1–4 during cycle 1,[2]; All patients N = 63,51 (81) n (%)
same,Any toxicity grade 3 or 4 during cycle 1,[2]; All patients N = 63,22 (35) n (%)
same,Febrile neutropenia during cycle 1,[2]; All patients N = 63,1 (2) n (%)
same,Neutropenia grade 1–4 during cycle 1,[2]; All patients N = 63,34 (54) n (%)
same,Neutropenia grade 3 or 4 during cycle 1,[2]; All patients N = 63,18 (29) n (%)
same,Any toxicity grade 1–4 during cycle 1,[2]; Phase I patients N = 48,37 (77) n (%)
same,Any toxicity grade 3 or 4 during cycle 1,[2]; Phase I patients N = 48,15 (31) n (%)
same,Febrile neutropenia during cycle 1,[2]; Phase I patients N = 48,1 (2) n (%)
same,Neutropenia grade 1–4 during cycle 1,[2]; Phase I patients N = 48,25 (52) n (%)
same,Neutropenia grade 3 or 4 during cycle 1,[2]; Phase I patients N = 48,12 (25) n (%)
same,Any toxicity grade 1–4 during cycle 1,[2]; RP2D patients N = 30,28 (93) n (%)
same,Any toxicity grade 3 or 4 during cycle 1,[2]; RP2D patients N = 30,15 (50) n (%)
same,Febrile neutropenia during cycle 1,[2]; RP2D patients N = 30,1 (3) n (%)
same,Neutropenia grade 1–4 during cycle 1,[2]; RP2D patients N = 30,19 (63) n (%)
same,Neutropenia grade 3–4: No (No. patients),[2]; [9],2
same,Neutropenia grade 3–4: Yes (No. patients),[2]; [9],4
same,Neutropenia grade 3–4: No (No. patients),"[2]; AURKA 91A > T TT, total 4 patients",4
same,Neutropenia grade 3–4: No (No. patients),"[2]; AURKA 169G > A AA, total 1 patient",1
same,Neutropenia grade 3–4: No (No. patients),[2]; [10],6
same,Neutropenia grade 3–4: Yes (No. patients),[2]; [10],5
same,Neutropenia grade 3–4: No (No. patients),[2]; [11],10
same,Neutropenia grade 3–4: Yes (No. patients),[2]; [11],8
same,Neutropenia grade 3–4: No (No. patients),[2]; [12],6
same,Neutropenia grade 3–4: Yes (No. patients),[2]; [12],2
same,Neutropenia grade 3–4: No (No. patients),[2]; [13],4
same,Neutropenia grade 3–4: Yes (No. patients),[2]; [13],1
same,Neutropenia grade 3–4: Yes (No. patients),"[2]; FLT3 738C > T CT, total 15 patients",8
same,Neutropenia grade 3–4: No (No. patients),[2]; [14],6
same,Neutropenia grade 3–4: Yes (No. patients),[2]; [14],4
same,Neutropenia grade 3–4: No (No. patients),[2]; [15],5
same,Neutropenia grade 3–4: Yes (No. patients),[2]; [15],2
same,Neutropenia grade 3–4: No (No. patients),[2]; [16],2
same,Neutropenia grade 3–4: Yes (No. patients),[2]; [16],3
same,Neutropenia grade 3–4: No (No. patients),[2]; [17],10
same,Neutropenia grade 3–4: Yes (No. patients),[2]; [17],6
same,Neutropenia grade 3–4: No (No. patients),[2]; [18],5
same,Neutropenia grade 3–4: Yes (No. patients),[2]; [18],4
same,Neutropenia grade 3–4: No (No. patients),[2]; [19],2
same,Neutropenia grade 3–4: Yes (No. patients),[2]; [19],1
same,Neutropenia grade 3–4: No (No. patients),"[2]; KDR 1192G > A GG, total 27 patients",15
same,Neutropenia grade 3–4: Yes (No. patients),"[2]; KDR 1719A > T AA, total 1 patient",1
same,Neutropenia grade 3–4: No (No. patients),"[2]; KDR 1719A > T AT, total 15 patients",8
same,Neutropenia grade 3–4: Yes (No. patients),"[2]; KDR 1719A > T TT, total 14 patients",5
same,Neutropenia grade 3–4: No (No. patients),"[2]; KDR −92G > A AA, total 3 patients",3
same,Neutropenia grade 3–4: No (No. patients),[2]; [20],4
same,Neutropenia grade 3–4: Yes (No. patients),[2]; [20],3
same,Neutropenia grade 3–4: No (No. patients),[2]; [21],10
same,Neutropenia grade 3–4: Yes (No. patients),[2]; [21],10
same,Neutropenia grade 3–4: Yes (No. patients),"[2]; KDR −604T > C CC, total 9 patients",2
same,Neutropenia grade 3–4: Yes (No. patients),"[2]; KDR −604T > C TC, total 15 patients",8
same,Neutropenia grade 3–4: No (No. patients),[2]; [22],3
same,Neutropenia grade 3–4: Yes (No. patients),[2]; [22],3
same,Neutropenia grade 3–4: No (No. patients),[2]; [23],1
same,Neutropenia grade 3–4: Yes (No. patients),[2]; [23],2
same,Neutropenia grade 3–4: No (No. patients),[2]; [24],6
same,Neutropenia grade 3–4: Yes (No. patients),[2]; [24],2
same,Neutropenia grade 3–4: No (No. patients),"[2]; RET 37412G > A AA, total 1 patient",1
same,Neutropenia grade 3–4: No (No. patients),[2]; [25],2
same,Neutropenia grade 3–4: Yes (No. patients),[2]; [25],3
same,Neutropenia grade 3–4: Yes (No. patients),"[2]; RET 37412G > A GG, total 24 patients",10
same,decrease in histone H3 phosphorylation,"[3]; AURKB 893G > A heterozygous genotype (GA), SD 12.2%",84%
same,decrease in histone H3 phosphorylation,"[3]; AURKB 893G > A homozygous wild type genotype (GG), SD 13.3%",91%
same,"Histone H3 phosphorylation, % change in number of positive cells, Median ± SD","[3]; phase I patients, n = 28, skin, baseline vs 10 min before end of first infusion",-92.3 ± 13.1 Δ%
same,IC50,aurora-C (AURKC),0.061 µM
same,IC50,ret proto-oncogene (RET),< 0.5 µM
same,IC50,[4],< 0.5 µM
same,IC50,[5],< 0.5 µM
same,substrate for efflux protein ABCB1,[6],substrate
same,substrate for efflux protein ABCG2,[7],substrate
same,clearance,[8]; 3-hour infusion schedule,16.2 L/hour/m^2
same,clearance,[8]; 6-hour infusion schedule,18.0 L/hour/m^2
same,dose linearity of pharmacokinetics,"[8]; over the dose-range studied, phase I",linear pharmacokinetics
same,elimination half-life,"[8]; phase I study, intravenous",about 30 h
same,plasma clearance (range),"[8]; phase I study, intravenous",10 to 59 L/h
